Reference: ChEMBL document CHEMBL1914293, “Pharmacophore-based discovery of FXR-agonists. Part II: identification of bioactive triterpenes from Ganoderma lucidum” (Bioorg Med Chem, 2011)
Active and inactive are the calls of the source. No cut-off for these calls is given here.

Key:
Type in all cases: functional, cell-based
HUVEC [1] = assay: Antiinflammatory activity in human HUVEC cells assessed as inhibition of TNF-alpha-induced E-selectin mRNA expression at 5 uM for 10 mins measured after 4 hrs of LPS challenge by Q-PCR analysis
How it was run: (§1)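 hTERT-immortalized HUVEC (HUVECtert) were grown in M199 with 20% FBS, endothelial cell growth supplement and antibiotics. Cells were treated with compounds at 5 μM, then stimulated with TNFα (human recombinant, 100 ng/mL) or LPS (E. coli 055:B5, 300 ng/mL). IL-8 and E-selectin mRNA were measured by qPCR, normalized to β2-microglobulin (Pfaffl method), and expressed as fold over untreated control. Statistics used ANOVA with Bonferroni post-test.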

HUVEC [2] = assay: Antiinflammatory activity in human HUVEC cells assessed as inhibition of LPS-induced IL-8 mRNA expression at 5 uM for 10 mins measured after 4 hrs of LPS challenge by Q-PCR analysis; how it was run: as §1
HUVEC [3] = assay: Antiinflammatory activity in human HUVEC cells assessed as inhibition of LPS-induced E-selectin mRNA expression at 5 uM for 10 mins measured after 4 hrs of LPS challenge by Q-PCR analysis; how it was run: as §1
HUVEC [4] = assay: Antiinflammatory activity in human HUVEC cells assessed as inhibition of TNF-alpha-induced IL-8 mRNA expression at 5 uM for 10 mins measured after 4 hrs of LPS challenge by Q-PCR analysis; how it was run: as §1
[5] = target: T1, Bile acid receptor/Retinoic acid receptor RXR-alpha (Mus musculus, UniProt P28700+Q60641); assay: Agonist activity at full length mouse FXR/RXRalpha expressed in human HEK293 cells assessed as induction of transcriptional activity after 18 hrs by dual luciferase reporter gene assay
T1 sequence (P28700 whole entry): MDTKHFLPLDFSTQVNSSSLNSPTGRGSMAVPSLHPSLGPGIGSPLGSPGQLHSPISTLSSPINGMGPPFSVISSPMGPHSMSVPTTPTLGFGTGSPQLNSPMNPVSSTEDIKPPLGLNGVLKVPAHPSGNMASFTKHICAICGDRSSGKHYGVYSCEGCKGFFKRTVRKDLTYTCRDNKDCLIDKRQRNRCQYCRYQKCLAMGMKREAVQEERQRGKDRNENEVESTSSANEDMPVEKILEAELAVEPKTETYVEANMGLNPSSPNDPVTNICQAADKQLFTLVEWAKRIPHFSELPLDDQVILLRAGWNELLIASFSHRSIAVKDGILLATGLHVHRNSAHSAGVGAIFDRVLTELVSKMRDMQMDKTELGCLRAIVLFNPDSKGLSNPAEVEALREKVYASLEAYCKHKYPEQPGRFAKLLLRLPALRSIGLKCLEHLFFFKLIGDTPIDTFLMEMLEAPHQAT
T1 sequence (Q60641 whole entry): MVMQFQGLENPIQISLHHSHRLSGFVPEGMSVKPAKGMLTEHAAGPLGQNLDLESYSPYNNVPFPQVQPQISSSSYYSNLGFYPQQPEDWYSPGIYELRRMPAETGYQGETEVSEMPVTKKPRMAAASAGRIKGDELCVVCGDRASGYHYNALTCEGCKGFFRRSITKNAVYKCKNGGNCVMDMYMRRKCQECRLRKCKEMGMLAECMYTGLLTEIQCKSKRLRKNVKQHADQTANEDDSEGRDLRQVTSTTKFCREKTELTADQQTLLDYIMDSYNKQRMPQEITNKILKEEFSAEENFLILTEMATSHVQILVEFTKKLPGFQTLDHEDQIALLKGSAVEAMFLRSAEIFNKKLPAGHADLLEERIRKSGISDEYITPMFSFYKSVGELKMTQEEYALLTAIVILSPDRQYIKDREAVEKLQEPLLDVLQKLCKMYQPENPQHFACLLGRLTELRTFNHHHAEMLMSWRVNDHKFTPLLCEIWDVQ

SMILES: C[C@H](CC[C@H](O)[C@](C)(O)CO)[C@H]1CC[C@@]2(C)C3=CC[C@H]4C(C)(C)C(=O)CC[C@]4(C)C3=CC[C@]12C [GANODERMANONTRIOL]
- inhibition (HUVEC [1]): Active
- inhibition (HUVEC [2]): Active
- inhibition (HUVEC [3]): Active
- inhibition (HUVEC [4]): Active
- EC50 [5]: 2.5 µM

SMILES: C[C@H](CCC=C(CO)CO)[C@H]1CC[C@@]2(C)C3=CC[C@H]4C(C)(C)C(=O)CC[C@]4(C)C3=CC[C@]12C [GANODERIOL F]
- inhibition (HUVEC [1]): Active
- inhibition (HUVEC [2]): Active
- inhibition (HUVEC [3]): Active
- inhibition (HUVEC [4]): Active
- EC50 [5]: 5 µM

SMILES: C/C(=C/CC[C@@H](C)[C@H]1C[C@H](O)[C@@]2(C)C3=CC[C@H]4C(C)(C)C(=O)CC[C@]4(C)C3=CC[C@]12C)C(=O)O [GANODERIC ACID TR]
- inhibition (HUVEC [1]): Active
- inhibition (HUVEC [2]): Active
- inhibition (HUVEC [3]): Active
- inhibition (HUVEC [4]): Active
- EC50 [5]: > 14 µM

SMILES: CC(C)[C@@H](C)/C=C/[C@@H](C)[C@H]1CC[C@@H]2[C@]1(C)CC[C@H]1[C@]23C=C[C@]2(C[C@@H](O)CC[C@]12C)OO3 [ERGOSTEROL PEROXIDE]
- inhibition (HUVEC [1]): Active
- inhibition (HUVEC [2]): Active
- inhibition (HUVEC [3]): Active
- inhibition (HUVEC [4]): Active
- EC50 [5]: 0.85 µM

SMILES: C[C@H](CC[C@H](O)C(C)(C)O)[C@H]1CC[C@@]2(C)C3=C(CC[C@]12C)[C@@]1(C)CCC(=O)C(C)(C)[C@@H]1CC3=O [LUCIDUMOL A]
- inhibition (HUVEC [1]): Active
- inhibition (HUVEC [2]): Active
- inhibition (HUVEC [3]): Active
- inhibition (HUVEC [4]): Active
- EC50 [5]: > 18.6 µM
